From ChEMBL document CHEMBL1127619, “Synthesis of naltrexone-derived delta-opioid antagonists. Role of conformation of the delta address moiety” (J Med Chem, 1994)

Columns and labels:
Mus musculus [1] = assay: Antagonism of antinociceptive effect of kappa receptor selective agonist U-50,488 in mice, icv (treated); type: functional; settings: central
Outline: (§1)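 Mice received 2 nmol antagonist icv, timed with the icv agonist so the antagonist peak (20 min) coincided with the centre of the tail-flick observation period. Treated ED50 is in nmol/mouse for DPDPE and DSLET and in µmol/kg for morphine and U50488. ED50 ratio is treated over control.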

Mus musculus [2] = assay: Antagonism of antinociceptive effect of mu receptor selective agonist morphine in mice, icv (treated); type: functional; settings: central; outline: as §1
Mus musculus [3] = organism: Mus musculus; assay: Antagonism of antinociceptive effect of mu receptor selective agonist morphine in mice (control); type: functional
Outline: (§2)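 Mouse tail-flick assay; agonist given icv without antagonist pretreatment, timed so its peak effect fell at the centre of the observation period. Control ED50 derived, expressed as nmol/mouse for DPDPE and DSLET and as µmol/kg for morphine and U50488.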

[4] = target: Mu-type opioid receptor (Cavia porcellus) (UniProt P97266); settings: 100 nM
Chain of Mu-type opioid receptor (Cavia porcellus) (P97266 whole entry): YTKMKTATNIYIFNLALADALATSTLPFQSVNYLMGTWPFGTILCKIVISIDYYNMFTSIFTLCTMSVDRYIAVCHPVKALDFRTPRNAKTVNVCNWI

Mus musculus [5] = organism: Mus musculus; assay: Antagonism of antinociceptive effect of delta 2 selective agonist DSLET in mice (control); type: functional; outline: as §2
Mus musculus [6] = assay: Antagonism of antinociceptive effect of delta 2 selective agonist DSLET in mice, icv (treated); type: functional; settings: central
[7] = target: Delta-type opioid receptor (Mus musculus) (UniProt P32300); settings: 100 nM
Chain of Delta-type opioid receptor (Mus musculus) (P32300 whole entry): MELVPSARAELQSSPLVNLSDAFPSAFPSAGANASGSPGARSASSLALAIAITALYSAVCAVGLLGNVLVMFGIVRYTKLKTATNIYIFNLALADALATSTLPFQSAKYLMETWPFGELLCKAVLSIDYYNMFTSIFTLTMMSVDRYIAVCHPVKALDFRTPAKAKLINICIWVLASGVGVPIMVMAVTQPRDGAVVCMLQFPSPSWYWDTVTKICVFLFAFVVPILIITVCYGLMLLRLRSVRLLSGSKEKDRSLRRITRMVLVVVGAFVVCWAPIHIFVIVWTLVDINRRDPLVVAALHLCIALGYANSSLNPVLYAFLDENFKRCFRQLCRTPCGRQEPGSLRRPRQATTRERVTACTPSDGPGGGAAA

[8] = target: Kappa-type opioid receptor (Cavia porcellus) (UniProt P41144); settings: 100 nM
Chain of Kappa-type opioid receptor (Cavia porcellus) (P41144 whole entry): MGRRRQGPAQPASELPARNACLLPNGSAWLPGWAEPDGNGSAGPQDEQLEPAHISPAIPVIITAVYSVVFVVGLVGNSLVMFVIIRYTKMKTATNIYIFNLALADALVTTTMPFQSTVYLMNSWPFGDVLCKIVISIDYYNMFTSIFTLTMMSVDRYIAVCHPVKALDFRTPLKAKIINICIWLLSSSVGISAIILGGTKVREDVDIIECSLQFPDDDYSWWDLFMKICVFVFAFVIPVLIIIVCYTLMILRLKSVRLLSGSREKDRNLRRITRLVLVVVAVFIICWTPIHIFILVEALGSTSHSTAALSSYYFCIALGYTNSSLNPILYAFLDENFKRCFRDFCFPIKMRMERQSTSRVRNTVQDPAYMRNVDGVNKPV

Mus musculus [9] = organism: Mus musculus; assay: Antagonism of antinociceptive effect of delta 1 selective agonist DPDPE in mice (control); type: functional; outline: as §2
[10] = target: T1, Delta-type opioid receptor (Rattus norvegicus, UniProt P33533); assay: Tested for binding activity against delta opioid receptor using [3H]naltridole ligand
T1 sequence (P33533 whole entry): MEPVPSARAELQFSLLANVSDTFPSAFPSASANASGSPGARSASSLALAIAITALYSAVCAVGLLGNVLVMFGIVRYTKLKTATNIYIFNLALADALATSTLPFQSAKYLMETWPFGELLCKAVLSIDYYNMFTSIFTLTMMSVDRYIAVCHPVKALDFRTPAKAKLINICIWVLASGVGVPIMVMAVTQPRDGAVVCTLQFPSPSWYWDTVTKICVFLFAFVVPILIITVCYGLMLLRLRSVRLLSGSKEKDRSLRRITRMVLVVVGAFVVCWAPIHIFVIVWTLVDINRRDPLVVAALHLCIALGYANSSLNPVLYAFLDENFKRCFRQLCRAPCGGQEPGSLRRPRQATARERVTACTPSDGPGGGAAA

Mus musculus [11] = organism: Mus musculus; assay: Antagonism of antinociceptive effect of kappa receptor selective agonist U-50,488 in mice (control); type: functional; outline: as §2
[12] = target: Kappa-type opioid receptor (Cavia porcellus, UniProt P41144); assay: Tested for binding activity against kappa opioid receptor using [3H]U-69593 ligand
Chain of Kappa-type opioid receptor (P41144 whole entry): as the sequence (P41144 whole entry) above
Outline: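 Guinea pig brain membranes; competition of test ligand against the tritiated radioligand selective for each site: [3H]DPDPE (δ1), [3H]U69593 (κ), [3H]DAMGO (μ). Ki values derived from the competition curves.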

Mus musculus [13] = assay: Antagonism of antinociceptive effect of delta 1 selective agonist DPDPE in mice, icv (treated); type: functional; settings: central
[14] = target: Kappa-type opioid receptor (Cavia porcellus) (UniProt P41144); settings: 100 nM; remark: listed apart in the source
[15] = target: T1, Delta-type opioid receptor; assay: Tested for binding activity against delta1 opioid receptor using [3H]DPDPE ligand

O=C1[C@@H]2Oc3c(O)ccc4c3[C@@]23CCN(CC2CC2)[C@H](C4)[C@]3(O)CC12Cc1ccccc1C2
ED50 (Mus musculus [1]): 12.2 µmol/kg
ED50 (Mus musculus [2]): 21.1 µmol/kg
ED50 (Mus musculus [3]): 6.9 uM mouse-1
Ke [4]: 4.2 nM
ED50 (Mus musculus [5]): 0.7 uM mouse-1
ED50 (Mus musculus [6]): 2.8 µmol/kg
Ke [7]: 0.78 nM
Ke [8]: 105 nM
ED50 (Mus musculus [9]): 6.4 uM mouse-1
Ki [10]: 0.047 nM
ED50 (Mus musculus [11]): 8.6 uM mouse-1
Ki [12]: 12.5 nM
ED50 (Mus musculus [13]): 46.3 µmol/kg

Oc1ccc2c3c1O[C@H]1[C@H](Nc4ccccc4)CC[C@@]4(O)[C@@H](C2)N(CC2CC2)CC[C@]314
Ke [14]: 6 nM
Ke [4]: 1.3 nM
Ke [7]: 100 nM
Ki [12]: 2.2 nM

O=C1[C@@H](Cc2ccccc2)C[C@@]2(O)[C@H]3Cc4ccc(O)c5c4[C@@]2(CCN3CC2CC2)[C@H]1O5
Ke [4]: 21 nM
Ke [7]: 1.5 nM
Ki [12]: 25 nM

Oc1ccc2c3c1O[C@H]1[C@@H](Nc4ccccc4)CC[C@@]4(O)[C@@H](C2)N(CC2CC2)CC[C@]314
Ke [14]: 100 nM
Ke [4]: 3.2 nM
Ke [7]: 8.8 nM
Ki [12]: 2.2 nM

O=C1/C(=C\c2ccccc2)C[C@@]2(O)[C@H]3Cc4ccc(O)c5c4[C@@]2(CCN3CC2CC2)[C@H]1O5
Ke [14]: 53 nM
Ke [7]: 24 nM
Ki [12]: 66 nM

Oc1ccc2c3c1O[C@H]1C4(CC[C@@]5(O)[C@@H](C2)N(CC2CC2)CC[C@]315)Oc1ccccc1O4
Ke [4]: 40 nM
Ki [12]: 25 nM

O=C1/C(=C/c2ccccc2)C[C@@]2(O)[C@H]3Cc4ccc(O)c5c4[C@@]2(CCN3CC2CC2)[C@H]1O5 [BNTX]
Ke [14]: 100 nM
Ke [4]: 8.3 nM
Ke [7]: 2.9 nM
Ki [12]: 5.9 nM

Oc1ccc2c3c1O[C@H]1c4[nH]c5ccccc5c4C[C@@]4(O)[C@@H](C2)N(CC2CC2)CC[C@]314 [NALTRINDOLE]
Ki [15]: 7.2 pM
